According to ChEMBL document CHEMBL5046283, “Design, Synthesis, and Biological Evaluation of the First Inhibitors of Oncogenic CHD1L” (J Med Chem, 2022):
Calls of active or inactive are those of the source. The rule behind the calls is not given here.

What was measured:
[1] = Cytotoxicty against CRC102 patient-derived tumor organoid assessed as reduction in cell viability incubated for 72 hrs by CellTiter Glo assay; format: functional, tissue-based; details: Homo sapiens, Colon cancer organoid
Method in brief: (§1)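 Patient cells washed with PBS, digested with TrypLE and passed through a 100 μm strainer. Seeded at 5,000 cells/well with 2% Matrigel and left 72 h to self-assemble as organoids, then dosed for 72 h. CellTiter Glo 3D added 1:1, 45 min at room temperature with shaking, luminescence read. Normalised to 0.5% DMSO; triplicate experiments, technical n = 3.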

[2] = tested on: SW-620; assay: Inhibition of cell stemness in human SW-620 M-phenotype cells assessed as reduction in colony formation; format: functional, cell-based
Method in brief: (§2)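 M-Phenotype cells plated at 200 (SW620) or 75 (HCT116) cells/well and treated continuously. Medium and drug replenished every three days over 7–10 days of growth. Colonies imaged by high-content imaging and counted. Duplicate experiments with triplicate technical replicates.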

[3] = Induction of mesenchymal-epithelial transition in human HCT-116 M-phenotype tumor organoid assessed as downregulation of vimentin expression by fluorescence analysis; format: functional, cell-based
Method in brief: (§3)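 M-Phenotype organoids carry a dual reporter (VimPro-GFP, EcadPro-RFP). Dose-response over a 72 h treatment; vimentin promoter activity read as GFP fluorescence by 3D high-content imaging and normalised. Duplicate experiments.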

[4] = tested on: SW-620; assay: Cytotoxicity against human SW-620 M-phenotype tumor organoid assessed as reduction in cell viability incubated for 72 hrs by CellTiter Glo assay; format: functional, cell-based; details: SW-620, 72 h
Method in brief: (§4)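 Isolated M-Phenotype cells plated at 2,000 cells/well in ultra-low-attachment round-bottom wells, centrifuged to aggregate, then given 2% Matrigel final. Grown 72 h at 37 °C/5% CO2 to form organoids, then dosed for 72 h. CellTiter Glo 3D added 1:1, shaken 45 min at room temperature, luminescence read. Normalised to 0.5% DMSO vehicle; triplicate experiments, technical n = 3.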

[5] = Inhibition of CHD1L-mediated TCF transcription in human SW-620 M-phenotype cells incubated for 24 hrs by TOPflash luciferase reporter assay; format: cell-based; details: SW-620, 24 h
Method in brief: (§5)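 M-Phenotype cells seeded at 20,000 (SW620) or 10,000 (HCT116) cells/well and transiently transfected with TOPflash for 72 h. Treated for 24 h. Luminescence read with One-Glo after PBS wash, normalised to total protein by BCA on a parallel plate.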

[6] = Cytotoxicty against CRC042 patient-derived tumor organoids assessed as reduction in cell viability incubated for 72 hrs by CellTiter Glo assay; format: functional; details: Homo sapiens, Neoplasm; method in brief: as §1
[7] = tested on: HCT-116; assay: Inhibition of cell stemness in human HCT-116 M-phenotype cells assessed as reduction in colony formation; format: functional, cell-based; method in brief: as §2
[8] = Inhibition of CHD1L-mediated TCF transcription in human HCT-116 M-phenotype cells incubated for 24 hrs by TOPflash luciferase reporter assay; format: cell-based; details: HCT-116, 24 h; method in brief: as §5
[9] = tested on: HCT-116; assay: Cytotoxicity against human HCT-116 M-phenotype tumor organoid assessed as reduction in cell viability incubated for 72 hrs by CellTiter Glo assay; format: functional, cell-based; details: HCT-116, 72 h; method in brief: as §4
[10] = Inhibition of recombinant catalytic CHD1L (unknown origin) preincubated for 10 mins followed by ATP addition measured after 1 hr by plate reader analysis; design: species or system Homo sapiens
Method in brief: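 800 nM catalytic CHD1L and 200 nM mononucleosome preincubated with inhibitor for 10 min at 37 °C in 50 mM Tris pH 7.5, 50 mM NaCl, 5 mM MgCl2, 2 mM DTT, 5% glycerol. Reaction started with 10 μM ATP, 1 h at 37 °C. Phosphate sensor added (500 nM), fluorescence read at ex 430/em 450. No-enzyme background; normalised to DMSO; triplicate.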

[11] = Induction of mesenchymal-epithelial transition in human SW-620 M-phenotype tumor organoid assessed as downregulation of vimentin expression by fluorescence analysis; format: functional, cell-based; method in brief: as §3
[12] = tested on: SW-620; assay: Cytotoxicity against human SW-620 tumor organoid assessed as reduction in cell viability incubated for 72 hrs by CellTiter Glo assay; format: functional, cell-based; details: SW-620, 72 h
[13] = tested on: SW-620; assay: Antitumor activity against human SW-620 cells xenografted in athymic nude mouse assessed as decrease in tumor volume at 75 to 125 mg/kg, po measured after 20 to 28 days by caliper method; format: functional, organism-based; details: dose 75-125 mg/kg, time 20-28 day
Method in brief: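 SW620 EMT dual-reporter M-Phenotype cells, 2 × 10^6 cells/100 μL in 1:1 Matrigel:RPMI 1640, injected subcutaneously into each flank of female athymic nude mice (8 weeks old). Randomised at day 5 to vehicle (10% DMSO, 90% PEG 400), 75 or 125 mg/kg. Oral gavage once daily, 5 days/week, for 28–31 days. Caliper tumour volume twice weekly by 4/3*[…]*(L/2)*(W/2)*(H/2).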

[14] = Toxicity in athymic nude mouse xenografted with human SW-620 cells assessed as change in body weight at 75 to 125 mg/kg, po measured after 28 days; format: organism-based; details: in vivo, dose 75-125 mg/kg, time 28 day
Method in brief: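 Female athymic nude mice (8 weeks old) bearing subcutaneous SW620 EMT dual-reporter M-Phenotype flank xenografts. Dosed by oral gavage at 75 or 125 mg/kg, or vehicle (10% DMSO, 90% PEG 400), once daily, 5 days/week, for 28–31 days. Body weight recorded twice weekly.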

SMILES | IC50 [2] [µM] | IC50 [3] [µM] | IC50 [5] [µM] | IC50 [7] [µM] | IC50 [8] [µM] | IC50 [10] [µM] | IC50 [11] [µM] | IC50 [1] [µM] | IC50 [4] [µM] | IC50 [6] [µM] | IC50 [9] [µM] | IC50 [12] [µM] | Activity [13] | Activity [14]
Cc1cc(Nc2ccc(NC(=O)Cc3cc(Br)cs3)cc2)nc(N2CCCC2)n1 | 1.6 | 5 | 12 | 0.8 | 8.7 | 3.3 | 3.3 | 8.3 | 2.6 | 4.2 | 4.3 | 2.6 | Active | Non-Toxic
Cc1cc(Nc2ccc(NC(=O)Cc3cccs3)cc2)nc(N2CCCC2)n1 |  | 13 | 43 | 3.2 | 38 | 4 | 10 | 21 | 8.7 | 16 | 9.4 | 4.6 |  | 
Cc1cc(Nc2ccc(NC(=O)Cc3cc(Cl)nc4ccccc34)cc2)nc(N2CCCC2)n1 | 0.3 | 2.6 | 4.9 | 0.2 | 4.9 | 12 | 1.3 | 3.5 | 1.3 | 3.1 | 2.2 | 2.4 |  | 

Second part, led by results:

IC50 [2] [µM] | IC50 [3] [µM] | IC50 [5] [µM] | IC50 [7] [µM] | IC50 [8] [µM] | IC50 [10] [µM] | IC50 [11] [µM] | SMILES | IC50 [1] [µM] | IC50 [4] [µM] | IC50 [6] [µM] | IC50 [9] [µM] | IC50 [12] [µM] | Activity [13] | Activity [14]
1.1 | 1.9 | 11 | 0.9 | 6.9 | 3.3 | 1.5 | Cc1cc(Nc2ccc(NC(=O)Cc3c[nH]c4ccccc34)cc2)nc(N2CCCC2)n1 | 9 | 1.1 | 6.2 | 1.4 |  |  | 
0.5 | 2.5 | 9.6 | 0.4 | 4.2 | 12 | 1.8 | Cc1cc(Nc2ccc(NC(=O)Cc3c[nH]c4cc(Cl)ccc34)cc2)nc(N2CCCC2)n1 | 8.2 | 2 | 3.4 | 2.3 | 1.4 |  | 
0.7 | 2.6 | 2.2 | 0.5 | 5.5 | 2.9 | 1.8 | Cc1cc(Nc2ccc(NC(=O)Cc3cccc4ccccc34)cc2)nc(N2CCCC2)n1 | 5.3 |  | 3.1 | 2.3 |  |  | 
1.6 | 2.7 | 6.4 | 0.9 | 6.9 | 16 | 1.7 | Cc1cc(Nc2ccc(NC(=O)Cc3c(C)[nH]c4ccccc34)cc2)nc(N2CCCC2)n1 | 11 | 2.3 | 4 | 2.2 | 1.6 |  | 
